In assay [1] the test system is Streptococcus intermedius. As to the kind of experiment: Antimicrobial activity against Streptococcus intermedius SI006 planktonic cells harboring luxS mutant gene assessed as bacterial count at 0.10 ug/ml (Rvb =798.3 +/- 37.09 10^8 CFU/ml). It counts as functional.
The subject of assay [2] is Streptococcus intermedius. The assay can be described thus: Antimicrobial activity against Streptococcus intermedius NCTC 11324 planktonic cells assessed as bacterial count at 0.10 ug/ml (Rvb =771.7 +/- 35.14 10^8 CFU/ml). Format: functional. In a few lines: (§1)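 Planktonic wild-type cells were inoculated at ≈4 × 10^5 CFU/ml in TSB in ultra-low-binding plates. Media were without or with ampicillin (0.02 to 0.14 μg/ml), ciprofloxacin (0.10 to 0.35 μg/ml) or tetracycline (0.03 to 0.20 μg/ml). After 12 h at 37°C in 5% CO2 aerobic air, CFU were counted, run in parallel with the BacTiter-Glo ATP assay. Experiments were done three times in two parallels.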

The test system of assay [3] is Streptococcus intermedius. As to the kind of experiment: Antimicrobial activity against Streptococcus intermedius NCTC 11324 planktonic cells assessed as bacterial count at 0.12 ug/ml (Rvb =771.7 +/- 35.14 10^8 CFU/ml). It counts as functional. In a few lines:
as §1

In assay [4] the test system is Streptococcus intermedius. As to the kind of experiment: Antimicrobial activity against Streptococcus intermedius NCTC 11324 planktonic cells assessed as bacterial count at 0.06 ug/ml (Rvb =771.7 +/- 35.14 10^8 CFU/ml). It counts as functional. In a few lines: as §1
Assay [5] deals with Streptococcus intermedius. The assay can be described thus: Antimicrobial activity against Streptococcus intermedius NCTC 11324 biofilm assessed as biofilm bacterial count at 0.04 ug/ml (Rvb =402.9 +/- 26.88 10^5 CFU/ml). Format: functional.
Assay [6] deals with Streptococcus intermedius. The assay can be described thus: Antimicrobial activity against Streptococcus intermedius SI006 planktonic cells harboring luxS mutant gene assessed as bacterial count at 0.06 ug/ml in presence of 0.8 nM autoinducer 4,5-dihydroxy-2,3-pentanedione (Rvb =793.3 +/- 42.40 10^8 CFU/ml). It counts as functional.
In assay [7] the test system is Streptococcus intermedius. The assay can be described thus: Antimicrobial activity against Streptococcus intermedius SI006 biofilm harboring luxS mutant gene assessed as biofilm bacterial count at 0.04 ug/ml (Rvb =310.8 +/- 17.10 10^5 CFU/ml). It counts as functional.
Assay [8] concerns Streptococcus intermedius. As to the kind of experiment: Antimicrobial activity against Streptococcus intermedius SI006 biofilm harboring luxS mutant gene assessed as biofilm bacterial count at 0.02 ug/ml in presence of 0.8 nM autoinducer 4,5-dihydroxy-2,3-pentanedione (Rvb =413.7 +/- 24.47 10^5 CFU/ml). Format: functional.
Assay [9] has as its system Streptococcus intermedius. The assay can be described thus: Antimicrobial activity against Streptococcus intermedius SI006 planktonic cells harboring luxS mutant gene assessed as bacterial count at 0.12 ug/ml (Rvb =798.3 +/- 37.09 10^8 CFU/ml). Format: functional.
Assay [10] relates to Streptococcus intermedius. As to the kind of experiment: Antimicrobial activity against Streptococcus intermedius NCTC 11324 biofilm assessed as biofilm bacterial count at 0.02 ug/ml (Rvb =402.9 +/- 26.88 10^5 CFU/ml). Format: functional.
Assay [11] deals with Streptococcus intermedius. The assay can be described thus: Antimicrobial activity against Streptococcus intermedius SI006 planktonic cells harboring luxS mutant gene assessed as bacterial count at 0.08 ug/ml in presence of 0.8 nM autoinducer 4,5-dihydroxy-2,3-pentanedione (Rvb =793.3 +/- 42.40 10^8 CFU/ml). Format: functional.
For assay [12], the system named is Streptococcus intermedius. The assay can be described thus: Antimicrobial activity against Streptococcus intermedius SI006 planktonic cells harboring luxS mutant gene assessed as bacterial count at 0.06 ug/ml (Rvb =798.3 +/- 37.09 10^8 CFU/ml). Format: functional.
The subject of assay [13] is Streptococcus intermedius. As to the kind of experiment: Antimicrobial activity against Streptococcus intermedius NCTC 11324 planktonic cells assessed as bacterial count at 0.08 ug/ml (Rvb =771.7 +/- 35.14 10^8 CFU/ml). Format: functional. In a few lines:
as §1

Assay [14] relates to Streptococcus intermedius. As to the kind of experiment: Antimicrobial activity against Streptococcus intermedius NCTC 11324 assessed as biofilm formation at 0.04 to 0.10 ug/ml. Format: functional, organism-based. In outline:
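Wild-type NCTC 11324 was grown overnight in TSB and inoculated into TSB with ampicillin (0.02 to 0.10 μg/ml), ciprofloxacin (0.10 to 0.28 μg/ml) or tetracycline (0.05 to 0.30 μg/ml), added at time zero. Wells held plastic coverslips and were incubated 12 h at 37°C in 5% CO2 aerobic air. Biofilm was measured as described previously. Experiments were done three times in three parallels.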

The test system of assay [15] is Streptococcus intermedius. As to the kind of experiment: Antimicrobial activity against Streptococcus intermedius SI006 planktonic cells harboring luxS mutant gene assessed as bacterial count at 0.08 ug/ml (Rvb =798.3 +/- 37.09 10^8 CFU/ml). Format: functional.
The subject of assay [16] is Streptococcus intermedius. The assay can be described thus: Antimicrobial activity against Streptococcus intermedius SI006 biofilm harboring luxS mutant gene assessed as biofilm bacterial count at 0.06 ug/ml in presence of 0.8 nM autoinducer 4,5-dihydroxy-2,3-pentanedione (Rvb =413.7 +/- 24.47 10^5 CFU/ml). Format: functional.
The subject of assay [17] is Streptococcus intermedius. The assay can be described thus: Antimicrobial activity against Streptococcus intermedius SI006 biofilm harboring luxS mutant gene assessed as biofilm bacterial count at 0.02 ug/ml (Rvb =310.8 +/- 17.10 10^5 CFU/ml). Format: functional.
The subject of assay [18] is Streptococcus intermedius. The assay can be described thus: Antimicrobial activity against Streptococcus intermedius SI006 biofilm harboring luxS mutant gene assessed as biofilm bacterial count at 0.04 ug/ml in presence of 0.8 nM autoinducer 4,5-dihydroxy-2,3-pentanedione (Rvb =413.7 +/- 24.47 10^5 CFU/ml). Format: functional.
Assay [19] deals with Streptococcus intermedius. As to the kind of experiment: Antimicrobial activity against Streptococcus intermedius SI006 planktonic cells harboring luxS mutant gene assessed as bacterial count at 0.10 ug/ml in presence of 0.8 nM autoinducer 4,5-dihydroxy-2,3-pentanedione (Rvb =793.3 +/- 42.40 10^8 CFU/ml). It counts as functional.
Assay [20] deals with Streptococcus intermedius. The assay can be described thus: Antimicrobial activity against Streptococcus intermedius NCTC 11324 biofilm assessed as biofilm bacterial count at 0.06 ug/ml (Rvb =402.9 +/- 26.88 10^5 CFU/ml). Format: functional.
The subject of assay [21] is Streptococcus intermedius. As to the kind of experiment: Antimicrobial activity against Streptococcus intermedius NCTC 11324 assessed as growth inhibition at 0.16 ug/ml. It counts as functional. In a few lines: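 Broth microdilution MIC in ultra-low-binding 96-well plates, inoculum ≈4 × 10^5. Growth was read at 595 nm, and the MIC was taken as the lowest antibiotic concentration inhibiting growth.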

The subject of assay [22] is Streptococcus intermedius. The assay can be described thus: Antimicrobial activity against Streptococcus intermedius SI006 planktonic cells harboring luxS mutant gene assessed as bacterial count at 0.12 ug/ml in presence of 0.8 nM autoinducer 4,5-dihydroxy-2,3-pentanedione (Rvb =793.3 +/- 42.40 10^8 CFU/ml). Format: functional.
The subject of assay [23] is Streptococcus intermedius. The assay can be described thus: Antimicrobial activity against Streptococcus intermedius SI006 biofilm harboring luxS mutant gene assessed as biofilm bacterial count at 0.06 ug/ml (Rvb =310.8 +/- 17.10 10^5 CFU/ml). It counts as functional.

The source made the active and inactive calls. The calls are words filed in the database; no cut-off is given here.

Take `CC1(C)S[C@@H]2[C@H](NC(=O)[C@H](N)c3ccccc3)C(=O)N2[C@H]1C(=O)O` [AMPICILLIN]: the CFU in assay [1] is given as 10.3 ×10⁸ /ml; in assay [2], 45.3 ×10⁸ /ml; in [3] it was 20.7 ×10⁸ /ml; in assay [4], 61.2 ×10⁸ /ml; in assay [5] it was 621.6 ×10⁵ /ml; in assay [6], 48.7 ×10⁸ /ml. The CFU in [7] stood at 268.6 ×10⁵ /ml; in [8], 459.5 ×10⁵ /ml; in [9], 8.5 ×10⁸ /ml; in assay [10], 486.2 ×10⁵ /ml; in assay [11], 39.1 ×10⁸ /ml; in assay [12], 41.8 ×10⁸ /ml. Also, the CFU in assay [13] is on record as 43.3 ×10⁸ /ml; in assay [15], 16.4 ×10⁸ /ml; in assay [16], 819.2 ×10⁵ /ml; in assay [17], 324.1 ×10⁵ /ml; in assay [18], 686 ×10⁵ /ml; in assay [19], 39.6 ×10⁸ /ml. The CFU in assay [20] worked out at 894.7 ×10⁵ /ml; in assay [22], 18.4 ×10⁸ /ml; in assay [23], 162.1 ×10⁵ /ml. In assay [14], the result was inactive. For the same molecule, the Activity in [21] came to 0.16 µg/mL.

These data come from ChEMBL document CHEMBL1649212, “AI-2/LuxS is involved in increased biofilm formation by Streptococcus intermedius in the presence of antibiotics” (2009).
